Tests used:
hOATP1B3 = molecular target: T1, hOATP1B3 (Homo sapiens, UniProt Q9NPD5); assay: Cellular uptake and kinetics in HEK293-hOATP1B3 vs Mock cells; assay type: in vitro ADME; conditions: 100 μmol/L, substrate if >2-fold of wild type
T1 sequence (Q9NPD5 1-702): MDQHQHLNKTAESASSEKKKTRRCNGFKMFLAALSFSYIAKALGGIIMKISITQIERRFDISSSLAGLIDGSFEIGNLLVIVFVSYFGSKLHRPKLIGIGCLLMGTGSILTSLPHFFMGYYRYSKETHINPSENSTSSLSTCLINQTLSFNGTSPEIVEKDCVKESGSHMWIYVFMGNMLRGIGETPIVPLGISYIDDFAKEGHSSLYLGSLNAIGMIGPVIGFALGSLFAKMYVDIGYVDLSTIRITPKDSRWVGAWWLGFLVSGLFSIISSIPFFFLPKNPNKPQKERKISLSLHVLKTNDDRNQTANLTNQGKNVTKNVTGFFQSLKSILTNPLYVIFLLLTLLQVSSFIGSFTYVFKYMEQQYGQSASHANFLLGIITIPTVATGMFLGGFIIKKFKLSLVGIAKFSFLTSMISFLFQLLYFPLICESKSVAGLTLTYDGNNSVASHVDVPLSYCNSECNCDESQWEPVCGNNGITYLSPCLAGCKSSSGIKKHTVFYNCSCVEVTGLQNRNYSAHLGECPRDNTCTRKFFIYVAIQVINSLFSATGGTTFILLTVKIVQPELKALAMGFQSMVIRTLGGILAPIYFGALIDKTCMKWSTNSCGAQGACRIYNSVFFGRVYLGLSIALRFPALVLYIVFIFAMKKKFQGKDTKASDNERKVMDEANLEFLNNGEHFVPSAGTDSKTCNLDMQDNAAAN
Method in brief: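 Transfected cells and matching Mock cells were seeded at 2 × 10⁵ cells/mL and grown 2 days. After a DPBS (pH 7.4) wash and 10 min preincubation at 37 °C, cells took up 100 μmol/L test compound for 2–5 min at 37 °C. Uptake was stopped with three ice-cold DPBS washes, followed by methanol extraction and HPLC–MS. Values were normalised to BCA protein and compared with Mock.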

hOAT1 = molecular target: T2, hOAT1 (Homo sapiens, UniProt Q4U2R8); assay: Inhibition of 14C-PAH uptake in MDCK-hOAT1 cells; assay type: in vitro ADME; conditions: for inhibition of the activity of hOAT1: 100 μmol/L IPT, ISP, 100 μg/mL AD extract, substrate 14C-PAH
T2 sequence (Q4U2R8 1-563): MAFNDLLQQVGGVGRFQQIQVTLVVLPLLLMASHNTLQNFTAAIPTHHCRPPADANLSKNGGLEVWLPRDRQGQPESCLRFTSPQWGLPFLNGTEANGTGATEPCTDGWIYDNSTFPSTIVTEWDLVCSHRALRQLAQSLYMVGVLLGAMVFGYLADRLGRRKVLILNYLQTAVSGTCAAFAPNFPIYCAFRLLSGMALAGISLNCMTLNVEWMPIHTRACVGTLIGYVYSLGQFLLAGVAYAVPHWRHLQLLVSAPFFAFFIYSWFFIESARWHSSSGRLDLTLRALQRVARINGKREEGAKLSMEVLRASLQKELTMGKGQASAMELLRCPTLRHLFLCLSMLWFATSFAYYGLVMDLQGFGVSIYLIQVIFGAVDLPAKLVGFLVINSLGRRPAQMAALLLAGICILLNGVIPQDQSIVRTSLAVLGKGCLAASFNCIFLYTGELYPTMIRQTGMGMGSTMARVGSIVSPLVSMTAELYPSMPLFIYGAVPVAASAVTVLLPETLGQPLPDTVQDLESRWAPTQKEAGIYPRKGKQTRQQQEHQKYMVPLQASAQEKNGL
Method in brief: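 Test compounds were made as DMSO stocks (20 mmol/L, or 10 mg/mL for extract) and diluted in PBS to a final DMSO below 0.5%. Cells were exposed at 37 °C to probe plus or minus test compound. The probe was 5 μmol/L ¹⁴C-PAH for 5 min (hOAT1) or 50 nmol/L ³H-estrone sulfate for 2 min (hOAT3, hOATP2B1). Screens used 100 μmol/L (extract 100 mg/L); IC50 came from varied concentrations. Cells were then given three cold DPBS washes, lysed in 0.1 mol/L NaOH and read by scintillation counting. Data are mean ± SD, n = 3.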

Structure (SMILES) | accumulation in HEK293-hOATP1B3 vs HEK293 wild type (hOATP1B3) | IC50 (hOAT1) [µM] | inhibition of the activity of hOAT1 (hOAT1)
CC(C)=CCOc1c2occc2cc2ccc(=O)oc12 [IPT, imperatorin] | no significant differences | 31.7 | significantly inhibited
CC(C)=CCOc1c2ccoc2cc2oc(=O)ccc12 [ISP, isoimperatorin] | no significant differences | 26.8 | significantly inhibited

Reference: publication PMC7564327 (Acta Pharmaceutica Sinica. B, 2020)
